Results from ChEMBL document CHEMBL4364301 (Eur J Med Chem, 2019).

Legend:
Type in all cases: functional
DU-145 [1] = assay: Antiproliferative activity against human DU145 cells assessed as reduction in cell growth incubated for 96 hrs by propidium iodide based 2D monolayer assay; settings: DU-145, 96 h
How it was run: (§1)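 After 24 h recovery, compound in medium or medium alone (control wells) was added at 10 half-log concentrations from 0.0032 to 100 µM, in triplicate, with at most 0.3% DMSO. After 96 h, wells were PBS-washed, stained with 7 µg/ml PI and 0.1% Triton X-100, and fluorescence read at 530/620 nm. IC50 came from a 4-parameter fit, geometric mean.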

CWR22R [2] = assay: Antiproliferative activity against human 22Rv1 cells assessed as reduction in cell growth incubated for 96 hrs by propidium iodide based 2D monolayer assay; settings: 22Rv1, 96 h; how it was run: as §1
LNCaP [3] = assay: Antiproliferative activity against human LNCAP cells assessed as reduction in cell growth incubated for 96 hrs by propidium iodide based 2D monolayer assay; how it was run: as §1
VCaP [4] = assay: Antiproliferative activity against human VCaP cells assessed as reduction in cell growth incubated for 96 hrs by propidium iodide based 2D monolayer assay
How it was run: (§2)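 VCaP cells in RPMI 1640 with 10% FCS at 37 °C, 5% CO2, seeded 4,000–20,000 cells/well and left 24 h before dosing. Compounds from DMSO stocks were diluted in half-log steps in medium, 10 concentrations 0.0032–100 μM, triplicate wells, max 0.3% DMSO. After 96 h, cells were washed, stained with 7 μg/ml propidium iodide plus 0.1% Triton X-100 for 1–2 h at room temperature, and fluorescence read at ex 530/em 620 nm.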

VCaP [5] = assay: Antiproliferative activity against human VCaP cells assessed as T/C value at 1 x 10^-2 uM incubated for 96 hrs by propidium iodide based 2D monolayer assay
How it was run: as §1, with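 “Cells were kept in RPMI 1640 with 25 mM HEPES, 10% FCS and gentamicin at 37 °C under 5% CO2, and plated at 4,000-20,000 cells/well. After 24” for “After 24”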

VCaP [6] = assay: Antiproliferative activity against human VCaP cells assessed as T/C value at 3.2 x 10^-2 uM incubated for 96 hrs by propidium iodide based 2D monolayer assay; how it was run: as §2
VCaP [7] = assay: Antiproliferative activity against human VCaP cells assessed as T/C value at 1 x 10^-1 uM incubated for 96 hrs by propidium iodide based 2D monolayer assay
How it was run: as §1, with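 “Cells were kept in RPMI 1640 with 25 mM HEPES, 10% FCS and gentamicin at 37 °C under 5% CO2, and plated at 4,000-20,000 cells/well. After 24” for “After 24”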

VCaP [8] = assay: Antiproliferative activity against human VCaP cells assessed as T/C value at 3.2 x 10^-1 uM incubated for 96 hrs by propidium iodide based 2D monolayer assay; how it was run: as §2
VCaP [9] = assay: Antiproliferative activity against human VCaP cells assessed as T/C value at 1 uM incubated for 96 hrs by propidium iodide based 2D monolayer assay
How it was run: as §1, with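 “Cells were kept in RPMI 1640 with 25 mM HEPES, 10% FCS and gentamicin at 37 °C under 5% CO2, and plated at 4,000-20,000 cells/well. After 24” for “After 24”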

VCaP [10] = assay: Antiproliferative activity against human VCaP cells assessed as T/C value at 3.2 uM incubated for 96 hrs by propidium iodide based 2D monolayer assay
How it was run: as §1, with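 “Cells were kept in RPMI 1640 with 25 mM HEPES, 10% FCS and gentamicin at 37 °C under 5% CO2, and plated at 4,000-20,000 cells/well. After 24” for “After 24”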

VCaP [11] = assay: Antiproliferative activity against human VCaP cells assessed as T/C value at 3.2 x 10^1 uM incubated for 96 hrs by propidium iodide based 2D monolayer assay; how it was run: as §2
VCaP [12] = assay: Antiproliferative activity against human VCaP cells assessed as T/C value at 1 x 10^2 uM incubated for 96 hrs by propidium iodide based 2D monolayer assay
How it was run: as §1, with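 “Cells were kept in RPMI 1640 with 25 mM HEPES, 10% FCS and gentamicin at 37 °C under 5% CO2, and plated at 4,000-20,000 cells/well. After 24” for “After 24”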

LNCaP [13] = assay: Antiproliferative activity against human LNCAP cells assessed as T/C value at 1 x 10^-2 uM incubated for 96 hrs by propidium iodide based 2D monolayer assay
How it was run: as §1, with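 “Cells were kept in RPMI 1640 with 25 mM HEPES, 10% FCS and gentamicin at 37 °C under 5% CO2, and plated at 4,000-20,000 cells/well. After 24” for “After 24”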

LNCaP [14] = assay: Antiproliferative activity against human LNCAP cells assessed as T/C value at 3.2 x 10^-2 uM incubated for 96 hrs by propidium iodide based 2D monolayer assay
How it was run: as §1, with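 “Cells were kept in RPMI 1640 with 25 mM HEPES, 10% FCS and gentamicin at 37 °C under 5% CO2, and plated at 4,000-20,000 cells/well. After 24” for “After 24”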

LNCaP [15] = assay: Antiproliferative activity against human LNCAP cells assessed as T/C value at 1 uM incubated for 96 hrs by propidium iodide based 2D monolayer assay
How it was run: as §1, with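 “Cells were kept in RPMI 1640 with 25 mM HEPES, 10% FCS and gentamicin at 37 °C under 5% CO2, and plated at 4,000-20,000 cells/well. After 24” for “After 24”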

LNCaP [16] = assay: Antiproliferative activity against human LNCAP cells assessed as T/C value at 3.2 uM incubated for 96 hrs by propidium iodide based 2D monolayer assay
How it was run: as §1, with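 “Cells were kept in RPMI 1640 with 25 mM HEPES, 10% FCS and gentamicin at 37 °C under 5% CO2, and plated at 4,000-20,000 cells/well. After 24” for “After 24”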

LNCaP [17] = assay: Antiproliferative activity against human LNCAP cells assessed as T/C value at 3.2 x 10^1 uM incubated for 96 hrs by propidium iodide based 2D monolayer assay
How it was run: as §1, with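 “Cells were kept in RPMI 1640 with 25 mM HEPES, 10% FCS and gentamicin at 37 °C under 5% CO2, and plated at 4,000-20,000 cells/well. After 24” for “After 24”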

CWR22R [18] = assay: Antiproliferative activity against human 22Rv1 cells assessed as T/C value at 3.2 x 10^-3 uM incubated for 96 hrs by propidium iodide based 2D monolayer assay
How it was run: as §1, with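 “Cells were kept in RPMI 1640 with 25 mM HEPES, 10% FCS and gentamicin at 37 °C under 5% CO2, and plated at 4,000-20,000 cells/well. After 24” for “After 24”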

CWR22R [19] = assay: Antiproliferative activity against human 22Rv1 cells assessed as T/C value at 1 x 10^-2 uM incubated for 96 hrs by propidium iodide based 2D monolayer assay
How it was run: as §1, with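 “Cells were kept in RPMI 1640 with 25 mM HEPES, 10% FCS and gentamicin at 37 °C under 5% CO2, and plated at 4,000-20,000 cells/well. After 24” for “After 24”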

CWR22R [20] = assay: Antiproliferative activity against human 22Rv1 cells assessed as T/C value at 3.2 x 10^-1 uM incubated for 96 hrs by propidium iodide based 2D monolayer assay
How it was run: as §1, with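 “Cells were kept in RPMI 1640 with 25 mM HEPES, 10% FCS and gentamicin at 37 °C under 5% CO2, and plated at 4,000-20,000 cells/well. After 24” for “After 24”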

CWR22R [21] = assay: Antiproliferative activity against human 22Rv1 cells assessed as T/C value at 1 uM incubated for 96 hrs by propidium iodide based 2D monolayer assay
How it was run: as §1, with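 “Cells were kept in RPMI 1640 with 25 mM HEPES, 10% FCS and gentamicin at 37 °C under 5% CO2, and plated at 4,000-20,000 cells/well. After 24” for “After 24”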

CWR22R [22] = assay: Antiproliferative activity against human 22Rv1 cells assessed as T/C value at 3.2 uM incubated for 96 hrs by propidium iodide based 2D monolayer assay
How it was run: as §1, with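 “Cells were kept in RPMI 1640 with 25 mM HEPES, 10% FCS and gentamicin at 37 °C under 5% CO2, and plated at 4,000-20,000 cells/well. After 24” for “After 24”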

CWR22R [23] = assay: Antiproliferative activity against human 22Rv1 cells assessed as T/C value at 1 x 10^1 uM incubated for 96 hrs by propidium iodide based 2D monolayer assay
How it was run: as §1, with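 “Cells were kept in RPMI 1640 with 25 mM HEPES, 10% FCS and gentamicin at 37 °C under 5% CO2, and plated at 4,000-20,000 cells/well. After 24” for “After 24”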

CWR22R [24] = assay: Antiproliferative activity against human 22Rv1 cells assessed as T/C value at 3.2 x 10^1 uM incubated for 96 hrs by propidium iodide based 2D monolayer assay
How it was run: as §1, with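 “Cells were kept in RPMI 1640 with 25 mM HEPES, 10% FCS and gentamicin at 37 °C under 5% CO2, and plated at 4,000-20,000 cells/well. After 24” for “After 24”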

DU-145 [25] = assay: Antiproliferative activity against human DU145 cells assessed as T/C value at 3.2 x 10^-3 uM incubated for 96 hrs by propidium iodide based 2D monolayer assay; how it was run: as §1
DU-145 [26] = assay: Antiproliferative activity against human DU145 cells assessed as T/C value at 3.2 x 10^-2 uM incubated for 96 hrs by propidium iodide based 2D monolayer assay; how it was run: as §1
DU-145 [27] = assay: Antiproliferative activity against human DU145 cells assessed as T/C value at 3.2 x 10^-1 uM incubated for 96 hrs by propidium iodide based 2D monolayer assay; how it was run: as §1
DU-145 [28] = assay: Antiproliferative activity against human DU145 cells assessed as T/C value at 1 uM incubated for 96 hrs by propidium iodide based 2D monolayer assay; how it was run: as §1
DU-145 [29] = assay: Antiproliferative activity against human DU145 cells assessed as T/C value at 3.2 uM incubated for 96 hrs by propidium iodide based 2D monolayer assay
How it was run: as §1, with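 “Cells were kept in RPMI 1640 with 25 mM HEPES, 10% FCS and gentamicin at 37 °C under 5% CO2, and plated at 4,000-20,000 cells/well. After 24” for “After 24”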

DU-145 [30] = assay: Antiproliferative activity against human DU145 cells assessed as T/C value at 1 x 10^1 uM incubated for 96 hrs by propidium iodide based 2D monolayer assay; how it was run: as §1
DU-145 [31] = assay: Antiproliferative activity against human DU145 cells assessed as T/C value at 3.2 x 10^1 uM incubated for 96 hrs by propidium iodide based 2D monolayer assay
How it was run: as §1, with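 “Cells were kept in RPMI 1640 with 25 mM HEPES, 10% FCS and gentamicin at 37 °C under 5% CO2, and plated at 4,000-20,000 cells/well. After 24” for “After 24”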

DU-145 [32] = assay: Antiproliferative activity against human DU145 cells assessed as T/C value at 1 x 10^2 uM incubated for 96 hrs by propidium iodide based 2D monolayer assay
How it was run: as §1, with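 “Cells were kept in RPMI 1640 with 25 mM HEPES, 10% FCS and gentamicin at 37 °C under 5% CO2, and plated at 4,000-20,000 cells/well. After 24” for “After 24”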

SMILES	IC50 (DU-145 [1]) [µM]	IC70 (DU-145 [1]) [µM]	IC50 (CWR22R [2]) [µM]	IC70 (CWR22R [2]) [µM]	IC50 (LNCaP [3]) [µM]	IC70 (LNCaP [3]) [µM]	IC50 (VCaP [4]) [µM]	IC70 (VCaP [4]) [µM]	T/C (VCaP [5]) [%]	T/C (VCaP [6]) [%]	T/C (VCaP [7]) [%]	T/C (VCaP [8]) [%]	T/C (VCaP [9]) [%]	T/C (VCaP [10]) [%]	T/C (VCaP [11]) [%]	T/C (VCaP [12]) [%]	T/C (LNCaP [13]) [%]	T/C (LNCaP [14]) [%]	T/C (LNCaP [15]) [%]	T/C (LNCaP [16]) [%]	further results
CC(O)(COc1cccc(S(F)(F)(F)(F)F)c1)C(=O)Nc1cc(C(F)(F)F)cc(C(F)(F)F)c1 (racemic)	5.7	6.66	2.3	3.17	3	3.1	2.7	5.41	99	90	92	92	88	34	5	6	89	83	93	18	T/C (LNCaP [17]): 1%; T/C (CWR22R [18]): 107%; T/C (CWR22R [19]): 105%; T/C (CWR22R [20]): 101%; T/C (CWR22R [21]): 94%; T/C (CWR22R [22]): 29%; T/C (CWR22R [23]): 12%; T/C (CWR22R [24]): 2%; T/C (DU-145 [25]): 104%; T/C (DU-145 [26]): 105%; T/C (DU-145 [27]): 117%; T/C (DU-145 [28]): 120%; T/C (DU-145 [29]): 105%; T/C (DU-145 [30]): 6%; T/C (DU-145 [31]): 3%; T/C (DU-145 [32]): 0%
CC1(C)C(=O)N(c2ccc(C#N)cc2C(F)(F)F)C(=S)N1c1cccc(S(F)(F)(F)(F)F)c1	100	> 100	100	> 100	4.1	19.9	100	> 100	84	88	88	89	76	64	57	57	91	103	79	54	T/C (LNCaP [17]): 32%; T/C (CWR22R [18]): 104%; T/C (CWR22R [19]): 104%; T/C (CWR22R [20]): 101%; T/C (CWR22R [21]): 97%; T/C (CWR22R [22]): 93%; T/C (CWR22R [23]): 60%; T/C (CWR22R [24]): 56%; T/C (DU-145 [25]): 102%; T/C (DU-145 [26]): 107%; T/C (DU-145 [27]): 110%; T/C (DU-145 [28]): 112%; T/C (DU-145 [29]): 116%; T/C (DU-145 [30]): 96%; T/C (DU-145 [31]): 87%; T/C (DU-145 [32]): 83%
